core dimer inh: HCV core protein dimerization inhibition. TR-FRET GST/Flag-core106 dimerization, 1536-well. inhibition, % at 5 µM. actives 0.33% (n = 300,000). AID 1899;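 active = inhibition above the mean of all tested compounds plus 3 SD, set per screening campaign, cut at about 45% in these data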
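Assay system: tagged HCV core106 pair (GST and Flag); medium: KF-containing HEPES buffer, pH 7.45, DTT, CHAPS, BSA; also added: Eu donor and XL665 acceptor anti-tag antibodies; dosing: 5 µM single dose; timing: compound-protein-antibody incubation 4 h at 22.5 °C; signal: TR-FRET 671 and 617 nm emission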
NS3 helicase inh: blocks Hepatitis C virus NS3 helicase unwinding; inhibition, % at 10.9 µM; actives 0.56% (n = 290,000); NS3 helicase DNA unwinding, Cy5 molecular beacon fluorescence;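 active = inhibition above the mean of all tested compounds plus 3 SD, set per campaign, cut at about 35% in these data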;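 note: 0% = DMSO wells and 100% = thioflavine S control wells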
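Test system: hepatitis C virus NS3 helicase domain fragment enzyme. Also added: annealed dual-labelled DNA beacon duplex, ATP-started. Timing: 60 min unwinding reaction at 25 °C after ATP addition. Technique: Cy5 fluorescence. Measure: % inhibition of unwinding.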
Hep lipid drop: hepatic lipid droplet formation modulation; inhibition, % at 6.5 µM; actives 0.4% (n = 240,000); AML12 mouse hepatocytes, oleate lipid droplets, BODIPY imaging;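 active = lipid droplet intensity inhibited by at least 50%, with more than 500 cells counted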
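Material – mouse AML12 hepatocyte cell line, fixed after treatment · Compound dosing – one dose, 6.5 µM compound · Times – compound with oleate, overnight · Measured by – Image-based BODIPY and DAPI two-channel analysis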
TbMetRS inhib: blocks T. brucei methionyl-tRNA synthetase activity; purified T. brucei MetRS, ATP depletion, Kinase-Glo luminescence; inhibition, % at 11.9 µM; actives 0.4% (n = 360,000);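 active = inhibition above a per-plate cutoff of the control wells' mean inhibition plus 3 SD, cut at about 5.5% in these data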;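 note: 0% = DMSO wells median and 100% = median of wells with control inhibitor compound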
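Material: T. brucei methionyl-tRNA synthetase, purified; reagent: substrates ATP, L-methionine and bulk Escherichia coli tRNA; dosing: 11.9 µM single point; timing: 15 min plus 2 h at 25 °C; detection: luminescence of leftover ATP; evaluation: % inhibition; control set: DMSO-only wells as low control; replicates: singlicate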
Hep lipid conf: confirmation of inhibitors of hepatic lipid droplet formation. inhibition, % at 5.2 µM. actives 65% (n = 870). AML12 mouse hepatocytes, BODIPY lipid droplet imaging; droplets induced with 100 µM oleic acid. shares compounds with Hep lipid drop;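 active = inhibition of lipid droplet metric at least 50%, with more than 300 cells in each of four replicates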;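 note: plate controls were DMSO with oleic acid for no effect and 5 µM Triacsin-C for full effect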
AML12 tox img: toxic to AML12 mouse hepatocytes in counter-screen; DAPI nuclear morphology cytotoxicity imaging; hits give high values; cells fed 100 µM oleate overnight; actives 3% (n = 870); z-score at 5 µM; shares compounds with Hep lipid drop; AID 463200; in the data active = z-score above about 6.3;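 note: compound exposure lasted overnight at 37 °C before fixation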
AML12 tox conf: AML12 hepatocyte cytotoxicity, confirmed; AML12 mouse hepatocyte viability, ATP luminescence; cells loaded with 100 µM oleic acid; cytotoxicity, % at 50 µM; 530 tested, under 10 active; shares compounds with Hep lipid drop;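 active = cytotoxicity above 50% in each of four replicates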;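 note: compound exposure lasted overnight at 37 °C before the ATP read; 0% = DMSO-treated cells and 100% = wells with no cells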
* marks the source's active call; other numbers are inactive results; · = not tested or not shown. The list is not random: actives were taken first. Their share in the collection is about 1.3%.

SMILES	core dimer inh	NS3 helicase inh	Hep lipid drop	TbMetRS inhib	Hep lipid conf	AML12 tox img	AML12 tox conf
Cc1ccc(C(O)c2ncc(-c3cccc(C(F)(F)F)c3)[nH]2)cc1 (stereo not drawn)	·	·	·	-0.4	·	·	·
CCOc1ccc(CCNC(=O)CN2CCN(Cc3ccc(F)cc3)C2=O)cc1OCC	5.7	1.6	68.7*	-0.5	103.9*	-0.21	12.9
O=C(N/N=C/c1cccc(F)c1)c1c(O)c2c([nH]c1=O)CCCC2	-7.6	-7.0	29.8	-0.6	·	·	·
Cc1ccc(SCC(=O)NC(=O)Nc2ccc3c(c2)OCCO3)c(C)c1	9.8	-0.8	-0.2	0.1	·	·	·
O=C(NCC(F)(F)F)c1ccc2sc([C@@H]3O[C@H](CO)[C@H](O)[C@H](O)[C@H]3O)nc2c1	·	·	·	-0.2	·	·	·
COc1ccc(/C=C2\SC(=S)N(NC(=O)c3ccncc3)C2=O)cc1OC	-10.9	1.2	15.6	·	·	·	·
CCc1nc2ccc(C(=O)N(CC)CCN(C)C)cn2c1N(C)C(=O)C1CCCCC1	·	·	·	-0.2	·	·	·
CNc1cncc(-c2cc(OC)c(OC)c(OC)c2)n1	·	·	·	-0.3	·	·	·
O=C(Cc1cccc2ccccc12)Nc1nc(-c2cccc([N+](=O)[O-])c2)cs1	19.3	5.5	68.5*	-0.6	100.0*	-1.03	31.2
CCOc1ccc(CCNC(=O)COC(=O)c2cc(OC)cc(OC)c2)cc1OCC	1.2	-4.8	61.0*	0.2	94.4*	-0.869	7.2
Cc1cc(C)cc(NC(=S)N2CCC(C(=O)c3ccc(F)cc3)CC2)c1	·	·	·	-0.1	·	·	·
Clc1ccc(Nc2nc(NCCN3CCOCC3)nc(N3CCOCC3)n2)cc1	-9.0	-41.4	65.8*	-0.7	75.2*	18.6*	·
CC(C)N(C(=O)CSc1nn2c(=O)c(C(C)(C)C)nnc2s1)c1ccccc1	0.7	5.2	·	0.3	·	·	·
Cc1cccc(NC(=O)N2CCC(C(=O)c3ccc(F)cc3)CC2)c1	5.5	-10.8	83.6*	-0.5	97.6*	-0.695	12.9
CCCOc1ccc(C(=O)OCC(=O)NCCc2ccc(OCC)c(OCC)c2)cc1OC	0.6	-6.4	87.5*	0.9	109.6*	-0.657	7.6
Nc1ccc2nc3c(=O)n(CCc4ccccc4)c(=O)[nH]c3nc2c1	-2.7	19.4	5.9	2.2	·	·	·
CCNc1nc(N)c(C(=O)c2ccc(Cl)s2)s1	0.9	9.2	51.6*	0.1	26.5	-0.337	·
CCOc1cc2c(cc1OCC)C(c1ccc(OC)cc1)N(c1ccccc1)C(=O)C2 (stereo not drawn)	1.2	-0.6	50.9*	-1.2	60.1*	-1.05	1.7
COc1ccccc1NC(=O)c1ccc(S(=O)(=O)N(C)C)cc1	-10.9	-5.5	13.3	-0.4	·	·	·
c1ccc2nc(N3CCN(Cc4ccc5c(c4)OCO5)CC3)cnc2c1	1.9	5.6	50.3*	0.1	10.3	0.606	·
CCOc1ccc(CCNC(=O)c2cc3sc(Cl)cc3n2C)cc1OCC	7.6	0.3	88.9*	-1.0	106.8*	0.666	4.5
Cc1ccc(CN2CCN(c3ncccn3)CC2)o1	-2.7	-4.0	7.2	-1.2	·	·	·
O=C(Nc1ccccc1)c1ccc(S(=O)(=O)Nc2cccc(O)c2)cc1	-11.7	-14.1	2.3	-0.3	·	·	·
Cc1cccc(NC(=O)c2cccc(OC(=S)N3CCOCC3)c2)c1	10.5	-3.7	83.9*	-0.1	104.2*	0.0916	5.2
Cc1ccc(CN2CCN(c3ccccc3)CC2)o1	6.9	-1.7	75.1*	0.6	38.9	-0.215	·
SMILES	core dimer inh	NS3 helicase inh	Hep lipid drop	TbMetRS inhib	Hep lipid conf	AML12 tox img	AML12 tox conf
Cc1nc2ccccc2n1C(C)c1nc2ccccc2n1CC(=O)c1ccc(OC(F)(F)F)cc1 (stereo not drawn)	·	·	·	-0.3	·	·	·
CC(C)(C)NC(=O)C(c1ccc(O)cc1)N(Cc1ccc2c(c1)OCO2)C(=O)CCl (stereo not drawn)	·	·	·	0.2	·	·	·
CSc1c(CC(=O)Nc2ccccc2C(F)(F)F)n(Cc2ccccc2)c2ccccc12	-5.8	-1.2	68.7*	0.4	104.5*	0.466	·
O=C(CSc1cccc[n+]1[O-])NC1CCCCC1	·	·	·	-0.2	·	·	·
O=C1NC[C@H](CCCCN2CCN(Cc3ccccc3)C(=O)C2=O)N(CCc2ccccc2)C1=O	·	·	·	-0.5	·	·	·
CCn1c2ccccc2c2cc(/C=N/NC(=O)c3ccccc3C)ccc21	18.6	-18.7	-80.9	-0.1	·	·	·
CCOC(=O)C1(Cc2ccc(OC)cc2)CCN(C(=O)CCn2cccn2)CC1	1.0	-11.4	12.9	-0.2	·	·	·
Cc1cccc(NC(=O)[C@H](C)NC(=O)[C@@H]2Cc3ccccc3CN2C(=O)OC(C)(C)C)c1	-10.3	4.5	61.9*	0.6	99.9*	0.467	11.7
CCOc1ccc(CCNC(=O)C2CC(=O)N(Cc3ccc(OC)cc3)C2)cc1OCC (stereo not drawn)	-5.0	1.0	57.2*	-0.2	93.1*	-0.162	16.0
CCOc1ccc(CCNC(=O)COC(=O)c2ccc(OC)c(OC)c2OC)cc1OCC	-2.1	5.5	77.1*	-0.2	108.8*	-0.679	9.6
Cc1cccc2nc(-c3ccco3)c(Nc3ccccc3)n12	1.0	4.0	6.4	0.1	·	·	·
CCOc1ccc2c(c1)-c1c(ssc1=S)C(C)(C)N2C(=O)CSC1=NCCS1	6.2	-6.0	53.5*	-0.3	12.6	0.203	·
CCn1c(=O)n(CC)c2cc(S(=O)(=O)Nc3ccccc3C)c(C)cc21	0.1	-4.3	40.4	0.3	·	·	·
Cc1cccc(NS(=O)(=O)c2ccc3c(c2)CCN3C(=O)CCC(=O)O)c1	9.1	7.3	-6.0	0.1	·	·	·
COc1ccc(CN(C(=S)Nc2ccccc2)C2CC(=O)N(c3ccc(F)cc3)C2=O)cc1 (stereo not drawn)	-3.4	-6.6	·	-0.6	·	·	·
COc1ccc(N(Cc2cc(=O)[nH]c3ccccc23)C(C)=O)cc1	-0.1	7.6	74.9*	-0.9	0.2	0.313	·
CSc1ccc(NC(=O)N2CCC(C(=O)c3ccc(F)cc3)CC2)cc1	4.3	-1.8	70.7*	0.0	96.3*	0.486	18.9
CCOc1ccc(CCNC(=O)CSc2nnnn2C)cc1OCC	-4.0	-9.9	-0.4	-0.5	·	·	·
CCN1C(=O)C(CC(=O)Nc2ccc(OC)cc2)N(Cc2cccnc2)C1=S (stereo not drawn)	-0.3	-1.4	·	0.4	·	·	·
O=C(NNC(=O)c1ccccc1F)c1ccc(-n2cncn2)c([N+](=O)[O-])c1	-15.1	·	·	3.0	·	·	·

Assay outcomes: PubChem BioAssay, several laboratories
